As a reminder, the MIC is the smallest concentration in the dilution series that meets the test's criterion for growth inhibition. The IC50 is the point on the concentration scale where inhibition reaches its midpoint. Read a low IC50 as greater potency in that assay.

SMILES strings stand for the structures. In brackets after ≈: the same amount, converted by molar mass.

Assay [1] concerns Mycobacterium tuberculosis. Description: Antimycobacterial activity against Mycobacterium tuberculosis H37Rv after 7 days by resazurine microtiter assay. The assay is classed as functional. Particulars: 168 h. An outline of the steps:
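M. tuberculosis broth microdilution (REMA). Compounds dissolved as DMSO stocks and diluted in Middlebrook 7H9 broth with OADC enrichment. Culture and compounds combined in 96-well plates, in triplicate, incubated 7 days at 37 °C. Resazurin then added; fluorescence read at 530 nm excitation, 590 nm emission. Isoniazid run on every plate as standard.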

Assay [2] can be described thus: Selectivity index, ratio of IC50 for mouse J774 cells to MIC for Mycobacterium tuberculosis H37Rv. The assay is classed as functional.
For a further assay, the system named is J774. Description: Cytotoxicity against mouse J774 cells after 24 hrs by resazurin assay. Particulars: J774, 24 h. The assay is classed as cell-based. The procedure, abridged:
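J774 macrophages grown to confluence at 37 °C in 5% CO2, then seeded at 1 × 10^5 cells/mL and allowed 24 h to adhere. Resazurin added for 6 h; fluorescence read at 530 nm excitation, 590 nm emission.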
In general terms: Alamar Blue is a resazurin reagent that responds to reducing activity.

`O=C(N/N=C/c1ccccc1O)c1ccccc1O` registered an MIC in assay [1] of 122 µM (≈ 31.3 µg/mL). The “Selectivity Index” value in assay [2] was found to be 10. In the assay with J774, this compound came in with an IC50 of 1220 µM.
The compound `C/C(=N\NC(=S)Nc1ccccc1)c1ccccn1` gave an MIC in assay [1] of 57.7 µM (≈ 15.6 µg/mL).
With `C/C(=N\NC(N)=S)c1ccccn1`, 161 µM (≈ 31.3 µg/mL) was the least that counted as inhibitory in assay [1] (MIC).
Regarding `S=C(N/N=C(/C(=N/NC(=S)Nc1ccccc1)c1ccccc1)c1ccccc1)Nc1ccccc1`, the lowest concentration to inhibit growth in assay [1] (MIC) was 49.1 µM (≈ 25 µg/mL). Moreover, the “Selectivity Index” value in assay [2] came to 50. Further, it took 2460 µM to reach half-maximal inhibition in the assay with J774 (IC50).
On to `O=C(N/N=C/c1ccccn1)c1ccccc1O`, for which the minimal inhibitory concentration (MIC) in assay [1] is no less than 1040 µM. The “Selectivity Index” value in assay [2] was “<=1.25”. Half-maximal inhibition in the assay on J774 (IC50) required 1300 µM.
As for `CNC(=S)N/N=C(\C)c1ccccn1`, the MIC in assay [1] stood at 37.5 µM (≈ 7.8 µg/mL).
As for `O=C(N/N=C(/C(=N/NC(=O)c1ccncc1)c1ccccc1)c1ccccc1)c1ccncc1`, the MIC in assay [1] is 27.9 µM (≈ 12.5 µg/mL). In assay [2], the “Selectivity Index” value amounted to 12.5. Moreover, in the assay on J774, the IC50 amounted to 349 µM.
For `C/C(=N\NC(=S)N1CCCCCC1)c1ccccn1` the same measures were no less than 181 µM, “<=25” and 4520 µM.
Take `CCNC(=S)N/N=C(\C)c1ccccn1`: the MIC in assay [1] amounted to 14.1 µM (≈ 3.13 µg/mL). The “Selectivity Index” value in assay [2] amounted to 200. Besides, half-maximal inhibition in the assay on J774 (IC50) required 2810 µM.
